Starred links: 1 amine or outer side, 2 acyl side, 3 side chain; linkers in the order of their positions; H or OH if unused. Positions of bridges follow the written chain, without caps; N, C: chain ends. Non-standard residues stand in square brackets, D forms with d. Residues, ends and D or L forms follow the SMILES beside them. Chains are numbered I, II in the order given. Actinocin(1to9) = Cc1c2oc3c(C)ccc(C(=O)[*:2])c3nc-2c(C(=O)[*:1])c(N)c1=O; NMeV = CN[C@H](C(=O)O)C(C)C; Sar = CNCC(=O)O
Key:
CCRF-CEM = assay: Antiproliferative activity against human CCRF-CEM cells assessed as cell viability measured after 4 days by MTT assay; format: functional, cell-based; details: 96 h
Outline: (§1)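 Leukemia/lymphoma cells (RPMI 1640, 10% FCS) resuspended at 1 × 10⁵ cells/mL with serial drug dilutions and read by MTT after 96 h at 37 °C. Solid-tumor cells (own media, 10% FCS) were seeded at 5 × 10⁴ cells/mL, allowed 16 h to adhere, then dosed and read by MTT 4 days later. IC50 was derived by linear regression of growth as % of untreated controls.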

CCRF-SB = assay: Antiproliferative activity against human CCRF-SB cells assessed as cell viability measured after 4 days by MTT assay; format: functional, cell-based; details: 96 h; outline: as §1
MT4 = assay: Antiproliferative activity against human MT-4 cells assessed as cell viability measured after 4 days by MTT assay; format: functional, cell-based; details: MT4, 96 h; outline: as §1
HT-29 = assay: Antiproliferative activity against human HT-29 cells assessed as cell viability measured after 4 days by MTT assay; format: functional, cell-based; details: HT-29, 96 h; outline: as §1
MCF7 = assay: Antiproliferative activity against human MCF7 cells assessed as cell viability measured after 4 days by MTT assay; format: functional, cell-based; details: MCF7, 96 h; outline: as §1
HeLa = assay: Antiproliferative activity against human HeLa cells assessed as cell viability measured after 4 days by MTT assay; format: functional, cell-based; details: 96 h
Outline: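 Solid-tumor cells (own media, 10% FCS) were seeded at 5 × 10⁴ cells/mL, allowed 16 h to adhere, then dosed and read by MTT 4 days later. IC50 was derived by linear regression of growth as % of untreated controls.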

ACHN = assay: Antiproliferative activity against human ACHN cells assessed as cell viability measured after 4 days by MTT assay; format: functional, cell-based; details: 96 h; outline: as §1
SK-MEL-28 = assay: Antiproliferative activity against human SKMEL-28 cells assessed as cell viability measured after 4 days by MTT assay; format: functional, cell-based; details: SK-MEL-28, 96 h; outline: as §1
G-361 = assay: Antiproliferative activity against human G-361 cells assessed as cell viability measured after 4 days by MTT assay; format: functional, cell-based; details: G-361, 96 h; outline: as §1
Calf thymus DNA [1] = assay: Binding affinity to calf thymus DNA assessed as lamda max by UV-vis spectroscopy; format: nucleic-acid assay; details: Bos taurus
Outline: (§2)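 ctDNA held at 0.2 mM in phosphate buffer pH 7 and titrated with drug from […]. UV-vis spectra recorded in a 1 cm quartz cuvette. Binding constant was taken by the mole-ratio method from optical density changes at 260 nm, using a double reciprocal plot.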

Calf thymus DNA [2] = assay: Binding affinity to calf thymus DNA assessed as isosbestic point by UV-vis spectroscopy; format: nucleic-acid assay; details: Bos taurus; outline: as §2
Calf thymus DNA [3] = assay: Binding affinity to calf thymus DNA assessed as red shift by UV-vis spectroscopy; format: nucleic-acid assay; parameters: unit not given here; details: Bos taurus; outline: as §2
Calf thymus DNA [4] = assay: Binding affinity to calf thymus DNA assessed as hypochromism by UV-vis spectroscopy; details: Bos taurus

| SMILES | IC50 (CCRF-CEM) | IC50 (CCRF-SB) | IC50 (HT-29) | IC50 (MCF7) | IC50 (HeLa) | IC50 (ACHN) | IC50 (SK-MEL-28) | Activity (Calf thymus DNA [1]) | Activity (Calf thymus DNA [2]) | Activity (Calf thymus DNA [3]) | Activity (Calf thymus DNA [4]) | IC50 (MT4) | IC50 (G-361) |
| --- | --- | --- | --- | --- | --- | --- | --- | --- | --- | --- | --- | --- | --- |
| NCCCC[C@H](NC(=O)c1ccc2oc3cc(=O)c4cccnc4c-3nc2c1)C(=O)O | 160 nM | 160 nM | 200 nM | 100 nM | 100 nM | 80 nM | 210 nM | 445 | 280 nm | 447 | 19% | 200 nM | 50 nM |
| COc1cc([C@@H]2c3cc4c(cc3[C@@H](O[C@@H]3O[C@@H]5CO[C@@H](C)O[C@H]5[C@H](O)[C@H]3O)[C@H]3COC(=O)[C@H]23)OCO4)cc(OC)c1O [ETOPOSIDE] |  |  |  |  | 3000 nM |  | 1100 nM |  |  |  |  |  | 2300 nM |
| Cc1c2oc3c(C)ccc(C(=O)N[C@@H]4C(=O)N[C@H](C(C)C)C(=O)N5CCC[C@H]5C(=O)N(C)CC(=O)N(C)[C@@H](C(C)C)C(=O)O[C@@H]4C)c3nc-2c(C(=O)N[C@@H]2C(=O)N[C@H](C(C)C)C(=O)N3CCC[C@H]3C(=O)N(C)CC(=O)N(C)[C@@H](C(C)C)C(=O)O[C@@H]2C)c(N)c1=O [DACTINOMYCIN] (I: T[dV]P[Sar][NMeV] / II: T[dV]P[Sar][NMeV]; ester I:1-I:C, II:1-II:C; linker I:N-II:N via Actinocin(1to9)) |  |  |  |  |  |  |  |  |  |  |  |  | 6 nM |

Further lines, with some results ahead:

| IC50 (CCRF-CEM) | IC50 (CCRF-SB) | IC50 (HT-29) | IC50 (MCF7) | IC50 (HeLa) | IC50 (ACHN) | IC50 (SK-MEL-28) | Activity (Calf thymus DNA [1]) | Activity (Calf thymus DNA [2]) | Activity (Calf thymus DNA [3]) | Activity (Calf thymus DNA [4]) | SMILES | IC50 (MT4) | IC50 (G-361) |
| --- | --- | --- | --- | --- | --- | --- | --- | --- | --- | --- | --- | --- | --- |
| 150 nM | 160 nM | 100 nM | 120 nM | 100 nM | 70 nM | 80 nM | 459 | 320 nm | 461 | 17% | N[C@@H](CCCCNC(=O)c1ccc2nc3c4ncccc4c(=O)cc-3oc2c1)C(=O)O | 200 nM | 90 nM |
| 90 nM | 150 nM | 380 nM | 370 nM | 150 nM | 230 nM | 400 nM |  |  |  |  | O=c1cc2oc3ccccc3nc-2c2ncccc12 | 180 nM | 450 nM |
| 17 nM | 80 nM | 100 nM | 50 nM | 50 nM | 60 nM | 60 nM | 451 | 297 nm | 455 | 26% | NCCCC[C@H](NC(=O)c1ccc2nc3c4ncccc4c(=O)cc-3oc2c1)C(=O)O | 200 nM | 50 nM |
| 20 nM |  |  |  |  |  |  |  |  |  |  | COc1cccc2c1C(=O)c1c(O)c3c(c(O)c1C2=O)C[C@@](O)(C(=O)CO)C[C@@H]3O[C@H]1C[C@H](N)[C@H](O)[C@H](C)O1 [DOXORUBICIN] |  |  |

Reference: ChEMBL document CHEMBL4706487, “Antitumor agents 7. Synthesis, antiproliferative activity and molecular modeling of new l-lysine-conjugated pyridophenoxazinones as potent DNA-binding ligands and topoisomerase IIα inhibitors” (Eur J Med Chem, 2020)
